Measured values: ChEMBL document CHEMBL1147241, “Cytotoxic constituents of Isodon rubescens var. lushiensis” (J Nat Prod, 2003)
Converted amounts (≈) assume the structure as drawn.

Test system: not listed separately
Assay: Cytotoxicity against human CA cells by SRB method
Type: functional, cell-based
Outline: (§1)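 Sulforhodamine B (SRB) assay on CA liver cancer and HeLa cervical cancer cells; cis-platinum as positive control. Optical density recorded as mean ± S; IC50 calculated from OD data.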

SMILES	IC50 [µg/mL]
C=C1C(=O)[C@]23C[C@H]1CC[C@H]2[C@@]1(CCC[C@@]2(C)CO[C@@H](OC)[C@H]21)COC3=O [LUDONGNIN J]	0.09 (≈ 0.25 µM)

Test system: K562
Assay: Cytotoxicity against human K562 cells by MTT method
Type: functional, cell-based
Outline: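 Improved MTT assay on K562 human leukemia cells; cis-platinum as positive control. Optical density recorded as mean ± S; IC50 calculated from OD data.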

SMILES	IC50 [µg/mL]
C=C1[C@@H]2C[C@@H](O)[C@H]3[C@@]4(CCC[C@@]5(C)COC(=O)[C@H]54)COC(=O)[C@]3(C2)[C@@H]1O [GUIDONGNIN A]	0.3 (≈ 0.828 µM)
CO[C@@H]1OC[C@]2(C)CCC[C@]3(COC(=O)[C@@]45C[C@@H](CC[C@H]43)[C@H](C)C5=O)[C@H]12 [LUDONGNIN G]	> 50
C=C1C(=O)[C@]23C[C@H]1CC[C@H]2[C@@]1(CCC[C@@]2(C)CO[C@@H](OC)[C@H]21)COC3=O [LUDONGNIN J]	0.18 (≈ 0.499 µM)
C[C@H]1C(=O)[C@]23C[C@H]1CC[C@H]2[C@@]1(CCC[C@@]2(C)COC(=O)[C@H]21)COC3=O [GUIDONGNIN B]	> 50
C=C1C(=O)[C@]23C[C@H]1C[C@@H](O)[C@H]2[C@@]1(CCC[C@@]2(C)CO[C@H](OC)[C@H]21)COC3=O [ANGUSTIFOLIN]	0.23 (≈ 0.611 µM)
CO[C@H]1OC[C@]2(C)CCC[C@]3(COC(=O)[C@@]45C[C@@H](CC[C@H]43)[C@@H](C)C5=O)[C@H]12 [LUDONGNIN I]	> 50
C=C1C(=O)[C@]23C[C@H]1C[C@@H](O)[C@H]2[C@@]1(CCC[C@@]2(C)CO[C@@H](OC)[C@H]21)COC3=O	0.87 (≈ 2.31 µM)
C=C1C(=O)[C@]23C[C@H]1C[C@@H](O)[C@H]2[C@@]1(CCC[C@@]2(C)COC(=O)[C@H]21)COC3=O [LUDONGNIN A]	0.25 (≈ 0.694 µM)
CO[C@H]1OC[C@]2(C)CCC[C@]3(COC(=O)[C@@]45C[C@@H](CC[C@H]43)[C@H](C)C5=O)[C@H]12 [LUDONGNIN H]	> 50
CO[C@@H]1OC[C@]2(C)CCC[C@]3(COC(=O)[C@@]45C[C@@H](CC[C@H]43)[C@@H](C)C5=O)[C@H]12 [LUDONGNIN F]	> 50
C=C1C(=O)[C@]23C[C@H]1CC[C@H]2[C@]1(COC3=O)C2CC[C@@]3(C)COC(O2)[C@H]31 (some centres undefined) [SCULPONEATIN J]	0.83 (≈ 2.41 µM)
C[C@H]1C(=O)[C@]23C[C@H]1C[C@@H](O)[C@H]2[C@@]1(CCC[C@@]2(C)COC(=O)[C@H]21)COC3=O [GUIDONGNIN C]	> 50

Test system: HeLa
Assay: Cytotoxicity against human HeLa cells by SRB method
Type: functional, cell-based
Outline: as §1

SMILES	IC50 [µg/mL]
C=C1C(=O)[C@]23C[C@H]1CC[C@H]2[C@@]1(CCC[C@@]2(C)CO[C@@H](OC)[C@H]21)COC3=O [LUDONGNIN J]	0.7 (≈ 1.94 µM)
